Test results reported in ChEMBL document CHEMBL1144548, “Dioxane and oxathiane nuclei: suitable substructures for muscarinic agonists” (Bioorg Med Chem, 2007).
The source made the active and inactive calls. No cut-off for these calls is given here.

Columns and labels:
[1] = system: Muscarinic acetylcholine receptor M4 (Cavia porcellus); assay: Intrinsic activity at muscarinic M4 receptor in guinea-pig lung strips assessed as ratio of agonist activity to activity of McN-A-343
[2] = system: Muscarinic acetylcholine receptor M2 (Cavia porcellus); assay: Agonist activity at muscarinic M2 receptor in guinea-pig stimulated left atria
[3] = system: Muscarinic acetylcholine receptor M4 (Cavia porcellus); assay: Agonist muscarinic M4 receptor in guinea-pig lung strips
[4] = target: Muscarinic acetylcholine receptor M3 (Cavia porcellus) (UniProt Q8VH26); assay: Agonist activity at muscarinic M3 receptor in guinea-pig ileum; format: functional, tissue-based
Muscarinic acetylcholine receptor M3 (Cavia porcellus), sequence (Q8VH26 1-587): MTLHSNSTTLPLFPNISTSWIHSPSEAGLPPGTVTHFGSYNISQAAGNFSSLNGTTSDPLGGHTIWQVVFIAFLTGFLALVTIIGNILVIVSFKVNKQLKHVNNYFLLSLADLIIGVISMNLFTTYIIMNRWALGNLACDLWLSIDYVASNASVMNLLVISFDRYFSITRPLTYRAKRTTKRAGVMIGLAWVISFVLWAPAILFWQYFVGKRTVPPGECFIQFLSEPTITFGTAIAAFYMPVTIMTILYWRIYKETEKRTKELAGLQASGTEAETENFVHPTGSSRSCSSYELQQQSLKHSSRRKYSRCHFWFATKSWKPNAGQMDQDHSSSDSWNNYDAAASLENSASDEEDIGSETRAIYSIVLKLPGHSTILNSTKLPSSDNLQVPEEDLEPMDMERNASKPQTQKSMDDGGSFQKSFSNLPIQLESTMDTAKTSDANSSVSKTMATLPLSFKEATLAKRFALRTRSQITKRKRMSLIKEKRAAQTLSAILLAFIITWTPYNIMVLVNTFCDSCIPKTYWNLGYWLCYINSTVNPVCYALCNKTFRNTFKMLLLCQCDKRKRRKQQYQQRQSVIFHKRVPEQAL
Method in brief: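 Isolated tissues in an organ bath were washed for 30 min, then a cumulative dose–response curve to the compound was built. Contractions were recorded isometrically by force transducer and expressed as % of the maximal control-curve response. Parallel untreated tissues checked sensitivity drift. Values are means ± SEM of four to six independent experiments.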

[5] = target: Muscarinic acetylcholine receptor M3 (Cavia porcellus) (UniProt Q8VH26); assay: Intrinsic activity at muscarinic M3 receptor in guinea-pig ileum assessed as ratio of agonist activity to activity of […]; format: functional, tissue-based
[6] = target: T1, Muscarinic acetylcholine receptor M1 (Homo sapiens) (UniProt P11229); assay: Antagonist activity at muscarinic M1 receptor in rabbit stimulated vas deferens at 10 uM; format: functional, tissue-based; conditions: Oryctolagus cuniculus, target entry is the homologue from another species
T1 sequence (whole entry): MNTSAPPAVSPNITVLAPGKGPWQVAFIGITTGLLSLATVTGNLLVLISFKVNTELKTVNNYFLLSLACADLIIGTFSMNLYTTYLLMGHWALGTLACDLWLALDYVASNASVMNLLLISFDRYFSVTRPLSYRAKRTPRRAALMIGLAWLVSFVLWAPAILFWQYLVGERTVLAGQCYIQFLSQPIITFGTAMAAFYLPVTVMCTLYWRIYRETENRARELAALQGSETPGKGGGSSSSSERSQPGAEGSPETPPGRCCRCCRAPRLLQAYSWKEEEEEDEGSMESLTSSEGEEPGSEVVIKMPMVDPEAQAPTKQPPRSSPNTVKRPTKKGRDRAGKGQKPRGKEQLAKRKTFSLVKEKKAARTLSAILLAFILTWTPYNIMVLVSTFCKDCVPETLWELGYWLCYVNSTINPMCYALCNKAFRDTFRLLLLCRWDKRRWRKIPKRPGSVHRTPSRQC

[7] = system: Muscarinic acetylcholine receptor M2 (Cavia porcellus); assay: Intrinsic activity at muscarinic M2 receptor in guinea-pig stimulated left atria assessed as ratio of agonist activity to activity of arecaidine propargyl ester
[8] = target: T1, Muscarinic acetylcholine receptor M1 (Homo sapiens); conditions: Oryctolagus cuniculus; Vas deferens
[9] = target: T2, Muscarinic acetylcholine receptor M2 (Homo sapiens) (UniProt P08172); assay: Antagonist activity at muscarinic M2 receptor in guinea-pig stimulated left atria at 10 uM; format: functional; conditions: Cavia porcellus, target entry is the homologue from another species
T2 sequence (whole entry): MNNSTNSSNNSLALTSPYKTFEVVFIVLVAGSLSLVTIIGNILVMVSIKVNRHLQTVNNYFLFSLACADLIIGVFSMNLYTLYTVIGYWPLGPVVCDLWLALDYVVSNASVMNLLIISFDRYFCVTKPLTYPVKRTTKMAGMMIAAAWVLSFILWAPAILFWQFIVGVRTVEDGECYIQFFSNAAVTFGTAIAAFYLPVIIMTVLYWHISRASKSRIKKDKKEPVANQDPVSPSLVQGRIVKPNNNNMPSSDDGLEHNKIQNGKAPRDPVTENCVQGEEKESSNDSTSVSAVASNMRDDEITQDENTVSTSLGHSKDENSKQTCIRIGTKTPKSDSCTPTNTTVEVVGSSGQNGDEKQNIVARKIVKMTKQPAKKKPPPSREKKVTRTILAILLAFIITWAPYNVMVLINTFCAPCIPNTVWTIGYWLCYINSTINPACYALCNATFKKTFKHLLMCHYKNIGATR

[10] = target: T3, Muscarinic acetylcholine receptor M4 (Homo sapiens, UniProt P08173); assay: Agonist activity at human muscarinic M4 receptor expressed in CHO cells; format: functional, cell-based
T3 sequence (P08173 whole entry): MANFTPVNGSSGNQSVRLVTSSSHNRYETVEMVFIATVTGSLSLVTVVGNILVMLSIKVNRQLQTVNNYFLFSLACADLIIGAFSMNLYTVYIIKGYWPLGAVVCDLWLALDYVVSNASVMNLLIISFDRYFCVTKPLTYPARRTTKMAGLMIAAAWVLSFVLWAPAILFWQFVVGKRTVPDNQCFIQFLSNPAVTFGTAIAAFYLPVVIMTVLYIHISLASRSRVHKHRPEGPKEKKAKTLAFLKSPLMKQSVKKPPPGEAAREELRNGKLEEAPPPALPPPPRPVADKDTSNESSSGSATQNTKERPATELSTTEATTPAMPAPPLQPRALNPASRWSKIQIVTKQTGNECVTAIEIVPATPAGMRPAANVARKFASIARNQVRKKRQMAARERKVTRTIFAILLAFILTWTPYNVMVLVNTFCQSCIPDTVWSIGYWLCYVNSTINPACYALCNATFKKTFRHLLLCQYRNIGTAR

[11] = target: T4, Muscarinic acetylcholine receptor M5 (Homo sapiens) (UniProt P08912); assay: Agonist activity at human muscarinic M5 receptor expressed in CHO cells; format: functional, cell-based
T4 sequence (whole entry): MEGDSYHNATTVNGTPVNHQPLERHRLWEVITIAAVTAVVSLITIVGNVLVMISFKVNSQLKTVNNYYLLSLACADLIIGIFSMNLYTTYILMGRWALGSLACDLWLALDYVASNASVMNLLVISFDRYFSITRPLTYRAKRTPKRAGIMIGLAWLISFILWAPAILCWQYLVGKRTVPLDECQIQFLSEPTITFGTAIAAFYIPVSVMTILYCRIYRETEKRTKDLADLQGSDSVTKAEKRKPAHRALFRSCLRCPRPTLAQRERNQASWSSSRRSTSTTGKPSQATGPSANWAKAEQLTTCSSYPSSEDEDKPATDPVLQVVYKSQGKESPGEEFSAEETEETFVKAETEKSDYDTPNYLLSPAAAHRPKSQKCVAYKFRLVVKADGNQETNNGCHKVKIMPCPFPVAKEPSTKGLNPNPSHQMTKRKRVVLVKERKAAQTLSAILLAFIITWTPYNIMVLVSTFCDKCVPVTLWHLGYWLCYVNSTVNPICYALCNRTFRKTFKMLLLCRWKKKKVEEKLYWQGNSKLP

Q: Which results are given for `C[C@H]1OCC[C@@H](C[N+](C)(C)C)O1`?
A: Intrinsic activity [1]: 1; pD2 [2]: 5.24; pD2 [3]: 6.41; pD2 [4]: 5.73; Intrinsic activity [5]: 1; pKb [6]: > 5; Intrinsic activity [7]: 1

Q: With `CC1OC(C[N+](C)(C)C)CS1` (racemic) as the compound, how does the pD2 [4] read?
A: 7.75

Q: What about the pD2 [8] of the same compound?
A: 6.81

Q: `C[C@H]1O[C@@H](C[N+](C)(C)C)CS1` was tested. Which pD2 [4] did it give?
A: 5.82

Q: For `C[C@H]1CSC[C@H](C[N+](C)(C)C)O1` (relative stereo), which pKb [9] is on record?
A: < 5

Q: And the pD2 [4]?
A: 5.21

Q: And the Intrinsic activity [5]?
A: 1

Q: And the pKb [6]?
A: < 5

Q: With `C[C@H]1COC[C@@H](C[N+](C)(C)C)O1` as the compound, how does the EC50 [10] read?
A: 2.82 µM

Q: And the pD2 [4]?
A: 7.65

Q: What about the pD2 [8] of the same compound?
A: 6.78

Q: With `C[C@@H]1O[C@H](C[N+](C)(C)C)CS1` as the compound, how does the pD2 [4] read?
A: 8.06

Q: What does the source list for `CC1COCC(C[N+](C)(C)C)O1` (racemic; form 1) [listing 1 of 2 here]?
A: pD2 [4]: 7.34; pD2 [8]: 5.65

Q: How did the EC50 [10] turn out when `CC1COCC(C[N+](C)(C)C)O1` (racemic; form 2) was run?
A: 282 µM

Q: How did the pD2 [4] turn out when `C[C@H]1COC[C@H](C[N+](C)(C)C)O1` was run?
A: 6.02

Q: And the pD2 [8]?
A: 5.08

Q: `C[C@H]1OC[C@@H](C[N+](C)(C)C)O1` (relative stereo) was tested. Which pD2 [4] did it give?
A: 7.69

Q: For `CC1COCC(C[N+](C)(C)C)O1` (racemic; form 1) [listing 2 of 2 here], which EC50 [10] is on record?
A: 2.51 µM

Q: Which pD2 [2] does the source give for `C[C@H]1CSC[C@@H](C[N+](C)(C)C)O1` (relative stereo) here?
A: 6.26

Q: What about the pD2 [4] of the same compound?
A: 6.46

Q: What about the Intrinsic activity [5] of the same compound?
A: 1

Q: What about the pD2 [8] of the same compound?
A: 4.46

Q: What about the Intrinsic activity [7] of the same compound?
A: 1

Q: `C[C@@H]1COC[C@H](C[N+](C)(C)C)O1` was tested. Which Activity [11] did it give?
A: inactive

Q: What about the EC50 [10] of the same compound?
A: 25.1 µM

Q: And the pD2 [4]?
A: 6.53

Q: What about the pKb [6] of the same compound?
A: < 5

Q: For `C[C@H]1OC[C@H](C[N+](C)(C)C)O1` (relative stereo), which pD2 [4] is on record?
A: 7.47
